Results taken from ChEMBL document CHEMBL1255475, “Mutant prevention concentrations of four carbapenems against gram-negative rods” (2010).
Values after ≈ are worked out from the molar mass of the structure shown.

What was measured:
Assay type in all cases: functional
Escherichia coli [1] = test: Antibacterial activity against beta-lactamase-positive ESBL-negative Escherichia coli E412 assessed as mutant prevention concentration after overnight incubation
Outline: (§1)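 Overnight growth on blood trypticase soy agar (35°C, air) was resuspended in 0.9% saline and counted on drug-free Mueller-Hinton agar. […] Colonies were retested by agar dilution to confirm mutants. MPC was the lowest concentration preventing resistant-mutant growth.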

Acinetobacter baumannii [2] = test: Antibacterial activity against Acinetobacter baumannii A898 assessed as mutant prevention concentration after overnight incubation
Acinetobacter baumannii [3] = test: Antibacterial activity against Acinetobacter baumannii A908 assessed as mutant prevention concentration after overnight incubation
Klebsiella pneumoniae [4] = test: Antibacterial activity against beta-lactamase-negative Klebsiella pneumoniae E420 assessed as mutant prevention concentration after overnight incubation; outline: as §1
Escherichia coli [5] = test: Antibacterial activity against beta-lactamase-positive ESBL-positive Escherichia coli E465 assessed as mutant prevention concentration after overnight incubation; outline: as §1
Klebsiella pneumoniae [6] = test: Antibacterial activity against beta-lactamase-negative Klebsiella pneumoniae E419 assessed as mutant prevention concentration after overnight incubation; outline: as §1
Pseudomonas aeruginosa [7] = test: Antibacterial activity against Pseudomonas aeruginosa P352 assessed as mutant prevention concentration after overnight incubation
Pseudomonas aeruginosa [8] = test: Antibacterial activity against Pseudomonas aeruginosa P358 assessed as mutant prevention concentration after overnight incubation
Acinetobacter baumannii [9] = test: Antibacterial activity against Acinetobacter baumannii A903 assessed as mutant prevention concentration after overnight incubation
Klebsiella pneumoniae [10] = test: Antibacterial activity against beta-lactamase-positive ESBL-negative Klebsiella pneumoniae E472 assessed as mutant prevention concentration after overnight incubation; outline: as §1
Pseudomonas aeruginosa [11] = test: Antibacterial activity against Pseudomonas aeruginosa P373 assessed as mutant prevention concentration after overnight incubation
Acinetobacter baumannii [12] = test: Antibacterial activity against Acinetobacter baumannii A929 assessed as mutant prevention concentration after overnight incubation
Acinetobacter baumannii [13] = test: Antibacterial activity against Acinetobacter baumannii A931 assessed as mutant prevention concentration after overnight incubation
Pseudomonas aeruginosa [14] = test: Antibacterial activity against Pseudomonas aeruginosa P353 assessed as mutant prevention concentration after overnight incubation
Klebsiella pneumoniae [15] = test: Antibacterial activity against beta-lactamase-positive ESBL-negative Klebsiella pneumoniae E511 assessed as mutant prevention concentration after overnight incubation; outline: as §1
Acinetobacter baumannii [16] = test: Antibacterial activity against Acinetobacter baumannii A849 assessed as mutant prevention concentration after overnight incubation
Acinetobacter baumannii [17] = test: Antibacterial activity against Acinetobacter baumannii A912 assessed as mutant prevention concentration after overnight incubation
Escherichia coli [18] = test: Antibacterial activity against beta-lactamase-negative Escherichia coli E408 assessed as mutant prevention concentration after overnight incubation
Pseudomonas aeruginosa [19] = test: Antibacterial activity against Pseudomonas aeruginosa P338 assessed as mutant prevention concentration after overnight incubation
Pseudomonas aeruginosa [20] = test: Antibacterial activity against Pseudomonas aeruginosa P319 assessed as mutant prevention concentration after overnight incubation
Klebsiella pneumoniae [21] = test: Antibacterial activity against beta-lactamase-negative Klebsiella pneumoniae E361 assessed as mutant prevention concentration after overnight incubation
Klebsiella pneumoniae [22] = test: Antibacterial activity against beta-lactamase-negative Klebsiella pneumoniae E360 assessed as mutant prevention concentration after overnight incubation
Klebsiella pneumoniae [23] = test: Antibacterial activity against beta-lactamase-negative Klebsiella pneumoniae E417 assessed as mutant prevention concentration after overnight incubation
Klebsiella pneumoniae [24] = test: Antibacterial activity against beta-lactamase-positive ESBL-negative Klebsiella pneumoniae E481 assessed as mutant prevention concentration after overnight incubation; outline: as §1
Pseudomonas aeruginosa [25] = test: Antibacterial activity against Pseudomonas aeruginosa P327 assessed as mutant prevention concentration after overnight incubation
Klebsiella pneumoniae [26] = test: Antibacterial activity against beta-lactamase-negative Klebsiella pneumoniae E362 assessed as mutant prevention concentration after overnight incubation
Klebsiella pneumoniae [27] = test: Antibacterial activity against beta-lactamase-negative Klebsiella pneumoniae E359 incubated up to 7 days by agar dilution method; settings: E359, 168 h
Escherichia coli [28] = test: Antibacterial activity against beta-lactamase-positive ESBL-negative Escherichia coli E430 incubated up to 7 days by agar dilution method; settings: E430, 168 h
Outline: (§2)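 MIC by CLSI agar dilution, with quality-control strains in each run. Beta-lactamase status was set by 30 μg cefazolin Kirby-Bauer disk diffusion. ESBL status was set by cefotaxime and ceftazidime disks (30 μg) with and without clavulanic acid (10 μg).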

Escherichia coli [29] = test: Antibacterial activity against beta-lactamase-positive ESBL-negative Escherichia coli E484 incubated up to 7 days by agar dilution method; settings: E484, 168 h
Klebsiella pneumoniae [30] = test: Antibacterial activity against beta-lactamase-negative Klebsiella pneumoniae E420 incubated up to 7 days by agar dilution method; settings: E420, 168 h; outline: as §2
Klebsiella pneumoniae [31] = test: Antibacterial activity against beta-lactamase-negative Klebsiella pneumoniae E417 incubated up to 7 days by agar dilution method; settings: E417, 168 h; outline: as §2
Escherichia coli [32] = test: Antibacterial activity against beta-lactamase-positive ESBL-positive Escherichia coli E460 incubated up to 7 days by agar dilution method; settings: E460, 168 h; outline: as §2
Klebsiella pneumoniae [33] = test: Antibacterial activity against beta-lactamase-positive ESBL-negative Klebsiella pneumoniae E481 incubated up to 7 days by agar dilution method; settings: E481, 168 h
Escherichia coli [34] = test: Antibacterial activity against beta-lactamase-negative Escherichia coli E345 incubated up to 7 days by agar dilution method; settings: E345, 168 h
Klebsiella pneumoniae [35] = test: Antibacterial activity against beta-lactamase-negative Klebsiella pneumoniae E358 incubated up to 7 days by agar dilution method; settings: E358, 168 h
Escherichia coli [36] = test: Antibacterial activity against beta-lactamase-positive ESBL-positive Escherichia coli E446 incubated up to 7 days by agar dilution method; settings: E446, 168 h; outline: as §2
Escherichia coli [37] = test: Antibacterial activity against beta-lactamase-positive ESBL-positive Escherichia coli E451 incubated up to 7 days by agar dilution method; settings: E451, 168 h; outline: as §2
Klebsiella pneumoniae [38] = test: Antibacterial activity against beta-lactamase-positive ESBL-positive Klebsiella pneumoniae E478 incubated up to 7 days by agar dilution method; settings: E478, 168 h
Escherichia coli [39] = test: Antibacterial activity against beta-lactamase-positive ESBL-positive Escherichia coli E456 incubated up to 7 days by agar dilution method; settings: E456, 168 h; outline: as §2
Escherichia coli [40] = test: Antibacterial activity against beta-lactamase-positive ESBL-negative Escherichia coli E412 incubated up to 7 days by agar dilution method; settings: E412, 168 h; outline: as §2
Klebsiella pneumoniae [41] = test: Antibacterial activity against beta-lactamase-negative Klebsiella pneumoniae E419 incubated up to 7 days by agar dilution method; settings: E419, 168 h
Escherichia coli [42] = test: Antibacterial activity against beta-lactamase-positive ESBL-positive Escherichia coli E459 incubated up to 7 days by agar dilution method; settings: E459, 168 h; outline: as §2
Klebsiella pneumoniae [43] = test: Antibacterial activity against beta-lactamase-positive ESBL-negative Klebsiella pneumoniae E507 incubated up to 7 days by agar dilution method; settings: E507, 168 h
Outline: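 MPC determination: overnight cultures on blood trypticase soy agar at 35°C in air were resuspended in 0.9% saline, and CFU were counted on drug-free Mueller-Hinton agar. […] Growth was retested by agar dilution to confirm mutants. MPC was the lowest concentration preventing resistant-mutant growth.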

Klebsiella pneumoniae [44] = test: Antibacterial activity against beta-lactamase-positive ESBL-negative Klebsiella pneumoniae E480 incubated up to 7 days by agar dilution method; settings: E480, 168 h

C[C@@H](O)[C@H]1C(=O)N2C(C(=O)O)=C(SCCNC=N)C[C@H]12 [IMIPENEM ANHYDROUS]
MPC (Escherichia coli [1]): 1 µg/mL
MPC (Acinetobacter baumannii [2]): 4 µg/mL
MPC (Acinetobacter baumannii [3]): 1 µg/mL
MPC (Klebsiella pneumoniae [4]): 0.25 µg/mL
MPC (Escherichia coli [5]): 0.5 µg/mL
MPC (Klebsiella pneumoniae [6]): 1 µg/mL
MPC (Pseudomonas aeruginosa [7]): 32 µg/mL
MPC (Pseudomonas aeruginosa [8]): 128 µg/mL
MPC (Acinetobacter baumannii [9]): 1 µg/mL
MPC (Klebsiella pneumoniae [10]): 32 µg/mL
MPC (Pseudomonas aeruginosa [11]): 32 µg/mL
MPC (Acinetobacter baumannii [12]): 1 µg/mL
MPC (Acinetobacter baumannii [13]): 1 µg/mL
MPC (Pseudomonas aeruginosa [14]): 64 µg/mL
MPC (Klebsiella pneumoniae [15]): 64 µg/mL
MPC (Acinetobacter baumannii [16]): 64 µg/mL
MPC (Acinetobacter baumannii [17]): 4 µg/mL
MPC (Escherichia coli [18]): 1 µg/mL
MPC (Pseudomonas aeruginosa [19]): 16 µg/mL
MPC (Pseudomonas aeruginosa [20]): 32 µg/mL
MPC (Klebsiella pneumoniae [21]): 1 µg/mL
MPC (Klebsiella pneumoniae [22]): 1 µg/mL
MPC (Klebsiella pneumoniae [23]): 0.5 µg/mL
MPC (Klebsiella pneumoniae [24]): 16 µg/mL
MPC (Pseudomonas aeruginosa [25]): 16 µg/mL
MPC (Klebsiella pneumoniae [26]): 1 µg/mL

C[C@@H](O)[C@H]1C(=O)N2C(C(=O)O)=C(S[C@@H]3CN[C@H](C(=O)N(C)C)C3)[C@H](C)[C@H]12 [MEROPENEM]
MPC (Escherichia coli [1]): 0.25 µg/mL
MIC (Klebsiella pneumoniae [27]): 0.06 µg/mL (≈ 0.156 µM)
MIC (Escherichia coli [28]): 0.03 µg/mL (≈ 0.0782 µM)
MPC (Acinetobacter baumannii [2]): 8 µg/mL
MPC (Acinetobacter baumannii [3]): 4 µg/mL
MPC (Klebsiella pneumoniae [4]): 0.06 µg/mL
MPC (Escherichia coli [5]): >1 µg/mL
MIC (Escherichia coli [29]): 1 µg/mL (≈ 2.61 µM)
MIC (Klebsiella pneumoniae [30]): 0.03 µg/mL (≈ 0.0782 µM)
MIC (Klebsiella pneumoniae [31]): 0.06 µg/mL (≈ 0.156 µM)
MPC (Klebsiella pneumoniae [6]): 0.125 µg/mL
MIC (Escherichia coli [32]): 0.03 µg/mL (≈ 0.0782 µM)
MPC (Pseudomonas aeruginosa [7]): 8 µg/mL
MPC (Pseudomonas aeruginosa [8]): 32 µg/mL
MPC (Acinetobacter baumannii [9]): 8 µg/mL
MIC (Klebsiella pneumoniae [33]): 1 µg/mL (≈ 2.61 µM)
MIC (Escherichia coli [34]): 0.03 µg/mL (≈ 0.0782 µM)
MIC (Klebsiella pneumoniae [35]): 0.03 µg/mL (≈ 0.0782 µM)
MIC (Escherichia coli [36]): 0.03 µg/mL (≈ 0.0782 µM)
MPC (Klebsiella pneumoniae [10]): 32 µg/mL
MIC (Escherichia coli [37]): 0.03 µg/mL (≈ 0.0782 µM)
MIC (Klebsiella pneumoniae [38]): 2 µg/mL (≈ 5.22 µM)
MPC (Pseudomonas aeruginosa [11]): >8 µg/mL
MIC (Escherichia coli [39]): 0.03 µg/mL (≈ 0.0782 µM)
MPC (Acinetobacter baumannii [12]): 4 µg/mL
MPC (Acinetobacter baumannii [13]): 4 µg/mL
MPC (Pseudomonas aeruginosa [14]): 8 µg/mL
MIC (Escherichia coli [40]): 0.06 µg/mL (≈ 0.156 µM)
MPC (Klebsiella pneumoniae [15]): 64 µg/mL
MIC (Klebsiella pneumoniae [41]): 0.06 µg/mL (≈ 0.156 µM)
MIC (Escherichia coli [42]): 0.03 µg/mL (≈ 0.0782 µM)
MPC (Acinetobacter baumannii [16]): 32 µg/mL
MPC (Acinetobacter baumannii [17]): 4 µg/mL
MPC (Escherichia coli [18]): 0.06 µg/mL
MPC (Pseudomonas aeruginosa [19]): >4 µg/mL
MPC (Pseudomonas aeruginosa [20]): 8 µg/mL
MPC (Klebsiella pneumoniae [21]): 0.125 µg/mL
MPC (Klebsiella pneumoniae [22]): 0.125 µg/mL
MPC (Klebsiella pneumoniae [23]): 0.06 µg/mL
MIC (Klebsiella pneumoniae [43]): 4 µg/mL (≈ 10.4 µM)
MPC (Klebsiella pneumoniae [24]): 16 µg/mL
MIC (Klebsiella pneumoniae [44]): 2 µg/mL (≈ 5.22 µM)
MPC (Pseudomonas aeruginosa [25]): 8 µg/mL
MPC (Klebsiella pneumoniae [26]): 0.125 µg/mL
